Experimental findings from ChEMBL document CHEMBL1124354, “Potential antiatherosclerotic agents. 6. Hypocholesterolemic trisubstituted urea analogues” (J Med Chem, 1989) are described below.

Experiment [1] concerns the target T1, Sterol O-acyltransferase 1 (Rattus norvegicus) (UniProt O70536).
T1 sequence (whole entry): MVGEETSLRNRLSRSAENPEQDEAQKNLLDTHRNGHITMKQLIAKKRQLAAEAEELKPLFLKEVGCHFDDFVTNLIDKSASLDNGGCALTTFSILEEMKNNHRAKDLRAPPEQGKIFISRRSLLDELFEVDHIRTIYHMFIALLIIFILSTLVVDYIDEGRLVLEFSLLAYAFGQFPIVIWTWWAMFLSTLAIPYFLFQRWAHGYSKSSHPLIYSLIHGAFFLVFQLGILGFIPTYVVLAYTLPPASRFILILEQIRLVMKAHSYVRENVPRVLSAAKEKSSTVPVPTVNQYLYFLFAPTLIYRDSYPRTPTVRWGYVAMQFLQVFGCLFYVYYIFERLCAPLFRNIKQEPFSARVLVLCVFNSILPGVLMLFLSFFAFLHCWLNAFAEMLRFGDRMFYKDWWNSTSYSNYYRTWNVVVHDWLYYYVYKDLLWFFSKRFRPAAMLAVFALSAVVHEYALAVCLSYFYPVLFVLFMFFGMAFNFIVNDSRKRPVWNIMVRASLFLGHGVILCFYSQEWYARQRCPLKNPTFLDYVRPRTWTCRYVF
Kind of experiment: In vitro percentage inhibition against Acyl coenzyme A:cholesterol acyltransferase derived from rat adrenals. Details: concentration or dose not given beside the values. The settings on record: concentration not given here. In outline: (§1)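 Rat adrenal 1000g supernatant (microsomal ACAT) in 0.2 M KH2PO4 pH 7.4 with BSA; test compound at final 5.2 µg/mL, preincubated 37 °C 10 min; [14C]oleoyl-CoA (0.4 µCi) added, 37 °C 30 min. Cholesteryl ester separated by TLC, scintillation counted; mean percent inhibition against compound-free control.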

The target of experiment [2] is T1, Sterol O-acyltransferase 1 (Rattus norvegicus). Nature of the experiment: In vitro percentage inhibition against acyl coenzyme A:cholesterol acyltransferase derived from rat adrenals. Details: concentration or dose not given beside the values. The settings on record: concentration not given here. In outline: as §1
The target is the same in experiment [3]. Nature of the experiment: Liver hypolipidemic activity in rats. In kind it is functional. In outline: (§2)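 Male CD-1 Sprague-Dawley rats, 140–150 g, fed 1% cholesterol/0.5% cholic acid diet with compound admixed at 0.01% (about 10 mg/kg/day) for 7 days. Serum and liver cholesterol measured by Technicon autoanalyzer methods; expressed as percent of control.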

Experiment [4] shares this target. Nature of the experiment: Serum hypolipidemic activity in rats. In kind it is functional. In outline:
as §2

Consider `CCCCN(CCCC)C(=O)Nc1ccc(I)cc1`, for which the inhibition in experiment [1] turned out to be 83%.
The same measure, in the same setting: for `Cc1ccc(Cl)cc1NC(=O)NCc1ccccc1` the value was 33%.
For `O=C(O)c1ccc(NC(=O)N(Cc2ccccc2)Cc2ccccc2)cc1`, the inhibition in experiment [2] was 14%.
Regarding `CCCCN(CCCC)C(=O)Nc1ccc(C)c(C)c1`, the inhibition in experiment [1] stood at 49%.
Still for that read-out and setting: for `CCCCN(CCCC)C(=O)Nc1ccc(C(C)=O)cc1` the value was 55%.
In the case of `CCCCC(CC)CN(CC(CC)CCCC)C(=O)Nc1ccc(C)cc1C` (stereo not drawn), the inhibition in experiment [1] was found to be 86%.
As to `CCCN(CCC)C(=O)Nc1ccc(C)cc1C`, the inhibition in experiment [2] worked out at 8%.
Regarding `CCCCN(CCC(c1ccccc1)c1ccccc1)C(=O)Nc1ccc(C)cc1C`, the inhibition in experiment [1] is 53%.
For `O=C(Nc1ccc(Cl)c(Cl)c1)N(Cc1ccccc1)Cc1ccccc1`, in experiment [1], the inhibition turned out to be 95%.
As for `O=C(Nc1ccc(Cl)cc1)N(Cc1ccccc1)c1ccccc1`, the inhibition in experiment [2] is 68%. Moreover, the LS in experiment [3] was found to be 102%. In experiment [4], this molecule displayed an SS of 67%.
Consider `Cc1cccc(Cl)c1NC(=O)N(Cc1ccccc1)Cc1ccccc1`, for which the inhibition in experiment [1] came to 84%.
For the molecule `COc1cccc(NC(=O)N(Cc2ccccc2)Cc2ccccc2)c1`, the inhibition in experiment [2] came out at 87%.
On the same count and under the same terms, for `O=C(Nc1ccccc1Br)N(Cc1ccccc1)Cc1ccccc1` the value was 94%.
On the same count and under the same terms, for `CCCCN(Cc1ccccc1)C(=O)Nc1ccc(C)c(C)c1` the value was 87%.
As to `CCCCN(CCCC)C(=O)Nc1ccc(OC)cc1`, in experiment [2], the inhibition turned out to be 59%. For the same molecule, the LS in experiment [3] is 109%. In addition, the SS in experiment [4] came out at 127%.
In the case of `CCCCN(CCC12CC3CC(CC(C3)C1)C2)C(=O)Nc1ccc(C)cc1C`, in experiment [1], the inhibition came to 56%.
On to `CCCCN(Cc1ccccc1)C(=O)Nc1cccc(Cl)c1`, for which the inhibition in experiment [2] is 89%.
For `CCCCN(CCCC)C(=O)Nc1cccc(SC)c1`, in experiment [2], the inhibition turned out to be 85%.
As to `O=C(Nc1ccccc1Cl)N(Cc1ccccc1)Cc1ccccc1`, the inhibition in experiment [2] came to 88%.
Still for that read-out and setting: for `CCCCN(CCCC)C(=O)Nc1ccccc1Br` the value was 51%.
For `CCCCN(Cc1ccccc1)C(=O)Nc1c(C)cccc1C`, the inhibition in experiment [2] came to 83%. In experiment [3], this molecule displayed an LS of 91%. In experiment [4], this molecule had an SS of 68%.
On to `CCCCN(Cc1ccccc1)C(=O)Nc1cccc(C)c1C`, for which, in experiment [2], the inhibition turned out to be 86%.
For `Cc1ccc(NC(=O)NCc2ccccc2)c(C)c1`, the inhibition in experiment [1] was 35%.
Same read-out and setting: then `CSc1ccc(NC(=O)N(Cc2ccccc2)Cc2ccccc2)cc1`, with 67%.
Still for that read-out and setting: for `O=C(Nc1ccc(Cl)c(C(F)(F)F)c1)N(Cc1ccccc1)Cc1ccccc1` the value was 92%.
With `CCCCN(Cc1ccccc1)C(=O)Nc1cc(C)ccc1C`, the inhibition in experiment [2] came to 93%.
Consider `CN(C(=O)Nc1cc(Cl)ccc1Cl)c1ccccc1`, for which the inhibition in experiment [1] came out at 48%.
On to `CCCCN(Cc1ccccc1)C(=O)Nc1ccccc1C`, for which the inhibition in experiment [2] stood at 79%. Besides, the LS in experiment [3] was 137%. For the same molecule, the SS in experiment [4] is 109%.
Consider `CCCCN(CCCC)C(=O)Nc1ccc(C(C)C)cc1`, for which the inhibition in experiment [2] came out at 76%.
On to `CCCCN(Cc1ccccc1)C(=O)Nc1c(Cl)cc(Cl)cc1Cl`, for which the inhibition in experiment [2] stood at 88%. Besides, the LS in experiment [3] worked out at 32%. Moreover, the SS in experiment [4] was determined as 48%.
The corresponding values for `CCCCN(CCCC)C(=O)Nc1cc(Cl)c(Cl)cc1Cl` are 62%, 103% and 111%.
On to `O=C(Nc1cc(Cl)ccc1Cl)N(Cc1ccccc1)Cc1ccccc1`, for which the inhibition in experiment [1] was found to be 82%.
`CCCCN(CCCC)C(=O)Nc1cc(Cl)ccc1C`: the inhibition in experiment [2] worked out at 75%.
Turning to `CCCCN(Cc1ccccc1)C(=O)Nc1ccccc1[N+](=O)[O-]`, the inhibition in experiment [1] was determined as 37%.
With `CCCCN(Cc1ccccc1)C(=O)Nc1cc(C)cc(C)c1`, the inhibition in experiment [2] is 94%. In experiment [3], the LS is 75%. In experiment [4], this molecule showed an SS of 93%.
On to `COc1ccc(OC)c(NC(=O)N(Cc2ccccc2)Cc2ccccc2)c1`, for which the inhibition in experiment [2] is 88%.
Take `C=CCN(CC=C)C(=O)Nc1ccc(C)cc1C`: the inhibition in experiment [2] stood at 43%.
Still for that read-out and setting: then `CCCCOc1ccc(NC(=O)N(Cc2ccccc2)Cc2ccccc2)cc1`, with 90%.
Regarding `O=C(Nc1ccc(Cl)cc1Cl)N(Cc1ccccc1)Cc1ccccc1`, the inhibition in experiment [1] was 83%.
Regarding `CCCCN(C)C(=O)Nc1ccc(Cl)c(Cl)c1`, in experiment [2], the inhibition was 64%.
The same measure, in the same setting: for `CCCCN(CCCC)C(=O)Nc1ccc(C)cc1` the value was 80%; for `O=C(Nc1ccc(I)cc1)N(Cc1ccccc1)Cc1ccccc1`, 85%.
In the case of `CCCCN(CCCC)C(=O)Nc1ccc([N+](=O)[O-])cc1Cl`, the inhibition in experiment [1] came out at 87%.
As to `CCCCCCCCCN(CCCCCCCCC)C(=O)Nc1ccc(C)cc1C`, the inhibition in experiment [1] turned out to be 90%.
Regarding `O=C(Nc1cccc([N+](=O)[O-])c1)N(Cc1ccccc1)Cc1ccccc1`, in experiment [2], the inhibition was determined as 81%.
`CCC(C)N(C(=O)Nc1ccc(C)cc1C)C(C)CC` (stereo not drawn): the inhibition in experiment [1] was 78%.
Regarding `CCCCN(CCCC)C(=O)Nc1ccc([N+](=O)[O-])cc1`, the inhibition in experiment [1] was 75%.
Turning to `CCCCN(CC(C)(c1ccccc1)c1ccccc1)C(=O)Nc1ccc(C)cc1C`, in experiment [1], the inhibition came to 97%.
Turning to `CCCCN(Cc1ccccc1)C(=O)Nc1cc(Cl)ccc1O`, the inhibition in experiment [2] worked out at 86%.
With `Cc1ccc(C)c(NC(=O)N(Cc2ccccc2)Cc2ccccc2)c1`, the inhibition in experiment [1] stood at 89%.
The same measure, in the same setting: then `CCCCN(CCCC)C(=O)Nc1cccc(Cl)c1Cl`, with 85%.
With `CCN(CC)C(=O)Nc1ccc(C)cc1C`, the inhibition in experiment [2] worked out at 18%.
With `Cc1ccc(NC(=O)N(C(C)C)C(C)C)c(C)c1`, in experiment [2], the inhibition was -1%.
On the same count and under the same terms, then `Cc1ccc(NC(=O)N(CC(C)C)CC(C)C)c(C)c1`, with 80%.
As to `CCCCN(CCCCC1CCCCC1)C(=O)Nc1ccc(C)cc1C`, in experiment [1], the inhibition is 40%.
Consider `Cc1ccc(NC(=O)N(Cc2ccccc2)Cc2ccccc2)cc1`, for which the inhibition in experiment [2] worked out at 87%.
Consider `CCc1cccc(CC)c1NC(=O)N(Cc1ccccc1)Cc1ccccc1`, for which the inhibition in experiment [1] stood at 72%.
Turning to `CCN(C(=O)Nc1ccccc1C)c1ccccc1`, the inhibition in experiment [1] turned out to be 9%.
Still for that read-out and setting: then `CCCCN(CCCC)C(=O)Nc1cccc(Br)c1`, with 86%.
With `CCCCN(Cc1ccccc1)C(=O)Nc1cc(OC)c(OC)c(OC)c1`, the inhibition in experiment [2] stood at 74%.
On the same count and under the same terms, for `CCCCN(Cc1ccccc1)C(=O)Nc1cc(Cl)ccc1OC` the value was 81%; for `CCCCN(Cc1ccccc1)C(=O)Nc1cccc(C)c1`, 92%.
Same read-out and setting: then `O=C(Nc1ccc(Cl)cc1)N(Cc1ccccc1)Cc1ccccc1`, with 78%; and `Cc1ccccc1NC(=O)N(Cc1ccccc1)Cc1ccccc1`, with 77%.
With `CCCCN(CC(c1ccccc1)C1CCCCC1)C(=O)Nc1ccc(C)cc1C` (stereo not drawn), the inhibition in experiment [1] was 74%.
Turning to `Cc1ccc(NC(=O)N(C)C)c(C)c1`, the inhibition in experiment [2] is -7%.
Take `CCCCCCCCCCCN(CCCCCCCCCCC)C(=O)Nc1ccc(C)cc1C`: the inhibition in experiment [1] was determined as 49%.
On to `CCCCN(Cc1ccccc1)C(=O)Nc1cccc(Cl)c1OC`, for which the inhibition in experiment [2] is 85%.
With `O=C(Nc1ccc(Br)cc1Br)N(Cc1ccccc1)c1ccccc1`, the inhibition in experiment [2] was found to be 82%.
As for `CCCCCCCC/C=C/CCCCCCCCN(Cc1ccc(CCCC)cc1)C(=O)Nc1ccc(C)cc1C` (stereo in doubt; 160), the inhibition in experiment [1] amounted to 42%.
For `CC(=O)c1cccc(NC(=O)N(Cc2ccccc2)Cc2ccccc2)c1`, the inhibition in experiment [2] is 81%.
Regarding `O=C(Nc1cccc(Cl)c1Cl)N(Cc1ccccc1)Cc1ccccc1`, the inhibition in experiment [1] stood at 80%.
On the same count and under the same terms, then `O=C(Nc1c(Cl)cccc1Cl)N(Cc1ccccc1)Cc1ccccc1`, with 89%.
`CCc1cccc(C)c1NC(=O)N(Cc1ccccc1)Cc1ccccc1`: the inhibition in experiment [1] is 74%.
For the molecule `CCCCN(CCCC)C(=O)Nc1ccc(F)cc1`, the inhibition in experiment [2] was 56%.
For the molecule `COc1ccccc1NC(=O)N(Cc1ccccc1)Cc1ccccc1`, the inhibition in experiment [1] came to 91%.
Regarding `O=C(Nc1ccc(Br)cc1)N(Cc1ccccc1)Cc1ccccc1`, in experiment [2], the inhibition came out at 80%.
As to `CCCCN(CCCC)C(=O)Nc1c(C)cccc1C`, the inhibition in experiment [2] came out at 85%.
On the same count and under the same terms, then `COc1ccc(NC(=O)N(Cc2ccccc2)Cc2ccccc2)cc1`, with 72%.
Consider `O=C(Nc1cc(F)ccc1F)N(Cc1ccccc1)Cc1ccccc1`, for which, in experiment [1], the inhibition amounted to 72%.
As for `CCCCN(CCCC)C(=O)Nc1c(C)cc(C)cc1C`, in experiment [2], the inhibition came to 74%.
For `CCCCN(CCCC)C(=O)Nc1ccc(Cl)cc1C`, in experiment [2], the inhibition came out at 88%.
With `CCCCN(CCCC)C(=O)Nc1cccc(C)c1C`, the inhibition in experiment [2] was 88%.
As to `CCCCN(Cc1ccccc1)C(=O)Nc1ccc(C(=O)O)cc1C`, the LS in experiment [3] came to 88%. The molecule also came in with an SS in experiment [4] of 76%.
Take `Cc1cccc(C)c1NC(=O)N(Cc1ccccc1)Cc1ccccc1`: the inhibition in experiment [1] turned out to be 56%.
Same read-out and setting: for `CCCCN(Cc1ccccc1)C(=O)Nc1cc(Cl)c(N)c(Cl)c1` the value was 61%.
As to `Cc1cccc(NC(=O)N(Cc2ccccc2)Cc2ccccc2)c1`, the inhibition in experiment [2] turned out to be 89%.
The same measure, in the same setting: for `CCCCN(Cc1ccccc1)C(=O)Nc1ccc(Cl)c(Cl)c1` the value was 96%.

One may read the inhibition as the change of the read-out against control, counted positive when it falls.
